# Source: ChEMBL document CHEMBL2331220, “Benzimidazole clubbed with triazolo-thiadiazoles and triazolo-thiadiazines: new anticancer agents” (2013)
# What was measured:
# Format in all cases: functional
# NCI/ADR-RES = test: Cytotoxicity against human NCI/ADR-RES cells after 48 hrs by SRB assay
# Summary of the method: (§1)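 NCI 60-line five-dose screen. Cells were preincubated 24 h at 37 °C under 5% CO2 and 100% humidity, and time-zero plates were TCA-fixed when compound was added. Five 10-fold concentrations (0.01–100) were tested for 48 h. Cells were fixed with cold TCA (final 10%, 60 min, 4 °C), stained with 0.4% SRB for 10 min, and read at 515 nm. GI50, TGI and LC50 came from growth-percentage formulas, with out-of-range values given as > or <.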
# HT-29 = test: Cytotoxicity against human HT-29 cells after 48 hrs by SRB assay; details: HT-29, 48 h; summary of the method: as §1
# UO-31 = test: Cytotoxicity against human UO31 cells after 48 hrs by SRB assay; details: UO-31, 48 h
# Summary of the method: (§2)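 NCI 60-line five-dose screen: cells plated, held 24 h at 37 °C, 5% CO₂ before treatment, with a TCA-fixed time-zero plate. Five final concentrations (0.01–100 µM, 10-fold dilutions) for 48 h. Cells fixed with cold TCA (10% final) and stained with 0.4% SRB in 1% acetic acid. Dye dissolved in 10 mM Tris and read at 515 nm. GI₅₀, TGI and LC₅₀ taken from percent-growth curves.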
# CAKI-1 = test: Cytotoxicity against human Caki1 cells after 48 hrs by SRB assay; details: CAKI-1, 48 h; summary of the method: as §1
# SN12C = test: Cytotoxicity against human SN12C cells after 48 hrs by SRB assay; summary of the method: as §2
# SF-539 = test: Cytotoxicity against human SF539 cells after 48 hrs by SRB assay; details: SF-539, 48 h; summary of the method: as §1
# HCT-116 = test: Cytotoxicity against human HCT116 cells after 48 hrs by SRB assay; details: HCT-116, 48 h; summary of the method: as §1
# [1] = read-out: LC50 (the source's name)
# [2] = read-out: pLC50 (the source's name) (converted)
structure (smiles),measurement,setting,value
O=C(CCc1nnc2sc(-c3ccc(Cl)cc3Cl)nn12)c1nc2ccccc2[nH]1,GI50,NCI/ADR-RES; read-out: GI50,1560 nM
same,LC50,NCI/ADR-RES; read-out: LC50,> 100000 nM
same,TGI,NCI/ADR-RES; read-out: TGI,5800 nM
same,GI50,NCI/ADR-RES; read-out: pGI50 (converted),1550 nM
same,LC50,NCI/ADR-RES; read-out: pLC50 (converted),> 100000 nM
same,TGI,NCI/ADR-RES; read-out: pTGI (converted),5750 nM
same,GI50,HT-29; read-out: GI50,362 nM
same,CC50,HT-29; [1],> 100000 nM
same,TGI,HT-29; read-out: TGI,1810 nM
same,GI50,HT-29; read-out: pGI50 (converted),363 nM
same,CC50,HT-29; [2],> 100000 nM
same,TGI,HT-29; read-out: pTGI (converted),1820 nM
same,GI50,UO-31; read-out: GI50,576 nM
same,LC50,UO-31; read-out: LC50,4630 nM
same,TGI,UO-31; read-out: TGI,2020 nM
same,GI50,UO-31; read-out: pGI50 (converted),575 nM
same,LC50,UO-31; read-out: pLC50 (converted),4680 nM
same,TGI,UO-31; read-out: pTGI (converted),2040 nM
same,GI50,CAKI-1; read-out: GI50,1450 nM
same,TGI,CAKI-1; read-out: TGI,3440 nM
same,GI50,CAKI-1; read-out: pGI50 (converted),1450 nM
same,TGI,CAKI-1; read-out: pTGI (converted),3470 nM
same,GI50,SN12C; read-out: GI50,1230 nM
same,TGI,SN12C; read-out: TGI,3100 nM
same,GI50,SN12C; read-out: pGI50 (converted),1230 nM
same,TGI,SN12C; read-out: pTGI (converted),3090 nM
same,GI50,SF-539; read-out: GI50,2170 nM
same,CC50,SF-539; [1],22800 nM
same,TGI,SF-539; read-out: TGI,4860 nM
same,GI50,SF-539; read-out: pGI50 (converted),2190 nM
same,CC50,SF-539; [2],22900 nM
same,TGI,SF-539; read-out: pTGI (converted),4900 nM
same,GI50,HCT-116; read-out: GI50,320 nM
same,CC50,HCT-116; [1],5060 nM
same,TGI,HCT-116; read-out: TGI,1240 nM
same,GI50,HCT-116; read-out: pGI50 (converted),316 nM
same,CC50,HCT-116; [2],5010 nM
same,TGI,HCT-116; read-out: pTGI (converted),1230 nM
